Data published in ChEMBL document CHEMBL5058577, “EUbOPEN Chemogenomics Library 2 (Multiplex)” (2022).

System: Fibroblast
Experiment: Multiplex assay against human fibroblast
Type: toxicity, cell-based
Procedure, shortened: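 On a CQ1 microscope at 37°C and 5% CO2, live cells were imaged after compound addition. They had been stained at seeding with Hoechst33342, BioTracker Green Microtubule Cytoskeleton Dye, MitoTracker Red and Annexin V Alexa Fluor 680. CellPathfinder machine-learning gating assigned cells to Hoechst high-intensity objects or normal cells, normal cells to healthy, pyknosed or fragmented nuclei, and pyknosed cells to mitotic or apoptotic. Tubulin, mitochondrial-mass and membrane-permeability phenotypes are per cents of healthy-nucleus cells.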

[1] = 12 h, 1 µM, compound concentration 1 uM, replicate 1
[2] = 12 h, 1 µM, compound concentration 1 uM, replicate 2
[3] = 12 h, 10 µM, compound concentration 10 uM, replicate 1
[4] = 12 h, 10 µM, compound concentration 10 uM, replicate 2
[5] = 24 h, 1 µM, compound concentration 1 uM, replicate 1
[6] = 24 h, 1 µM, compound concentration 1 uM, replicate 2
[7] = 24 h, 10 µM, compound concentration 10 uM, replicate 1
[8] = 24 h, 10 µM, compound concentration 10 uM, replicate 2
[9] = 48 h, 1 µM, compound concentration 1 uM, replicate 1
[10] = 48 h, 1 µM, compound concentration 1 uM, replicate 2
[11] = 48 h, 10 µM, compound concentration 10 uM, replicate 1
[12] = 48 h, 10 µM, compound concentration 10 uM, replicate 2

CCc1cc2cc(NS(=O)(=O)c3ccc(C#N)cc3)ccc2n(CC)c1=O
Population Apoptotic (%) [1]: 42%
Population Fragmented Nuclei (%) [1]: 16%
Population Healthy Nuclei (%) [1]: 64%
Population Hoechst High Intensity Objects (%) [1]: 1%
Population Membrane Permeable-Phenotype (%) [1]: 1%
Population Mitochondria Different-Phenotype (%) [1]: 3%
Population Mitotic Cells (%) [1]: 57%
Population Normal (%) [1]: 98%
Population Pyknosed Nuclei (%) [1]: 18%
Population Tubulin-Different-Phenotype (%) [1]: 24%
Total Cell Count [1]: 157
Population Fragmented Nuclei (%) [2]: 27%
Population Healthy Nuclei (%) [2]: 40%
Population Hoechst High Intensity Objects (%) [2]: 6%
Population Membrane Permeable-Phenotype (%) [2]: 9%
Population Mitochondria Different-Phenotype (%) [2]: 7%
Population Normal (%) [2]: 93%
Population Pyknosed Nuclei (%) [2]: 32%
Population Tubulin-Different-Phenotype (%) [2]: 39%
Total Cell Count [2]: 173
Population Apoptotic (%) [3]: 42%
Population Fragmented Nuclei (%) [3]: 18%
Population Healthy Nuclei (%) [3]: 54%
Population Hoechst High Intensity Objects (%) [3]: 1%
Population Membrane Permeable-Phenotype (%) [3]: 1%
Population Mitochondria Different-Phenotype (%) [3]: 5%
Population Mitotic Cells (%) [3]: 57%
Population Normal (%) [3]: 98%
Population Pyknosed Nuclei (%) [3]: 26%
Population Tubulin-Different-Phenotype (%) [3]: 65%
Total Cell Count [3]: 133
Population Apoptotic (%) [4]: 18%
Population Fragmented Nuclei (%) [4]: 19%
Population Healthy Nuclei (%) [4]: 43%
Population Hoechst High Intensity Objects (%) [4]: 5%
Population Membrane Permeable-Phenotype (%) [4]: 12%
Population Mitochondria Different-Phenotype (%) [4]: 6%
Population Mitotic Cells (%) [4]: 81%
Population Normal (%) [4]: 94%
Population Pyknosed Nuclei (%) [4]: 37%
Population Tubulin-Different-Phenotype (%) [4]: 74%
Total Cell Count [4]: 153
Population Apoptotic (%) [5]: 53%
Population Fragmented Nuclei (%) [5]: 19%
Population Healthy Nuclei (%) [5]: 63%
Population Hoechst High Intensity Objects (%) [5]: 5%
Population Membrane Permeable-Phenotype (%) [5]: 1%
Population Mitochondria Different-Phenotype (%) [5]: 4%
Population Mitotic Cells (%) [5]: 46%
Population Normal (%) [5]: 94%
Population Pyknosed Nuclei (%) [5]: 17%
Population Tubulin-Different-Phenotype (%) [5]: 26%
Total Cell Count [5]: 157
Population Apoptotic (%) [6]: 43%
Population Fragmented Nuclei (%) [6]: 26%
Population Healthy Nuclei (%) [6]: 48%
Population Hoechst High Intensity Objects (%) [6]: 6%
Population Membrane Permeable-Phenotype (%) [6]: 9%
Population Mitochondria Different-Phenotype (%) [6]: 8%
Population Mitotic Cells (%) [6]: 56%
Population Normal (%) [6]: 93%
Population Pyknosed Nuclei (%) [6]: 25%
Population Tubulin-Different-Phenotype (%) [6]: 51%
Total Cell Count [6]: 164
Population Apoptotic (%) [7]: 50%
Population Fragmented Nuclei (%) [7]: 19%
Population Healthy Nuclei (%) [7]: 58%
Population Hoechst High Intensity Objects (%) [7]: 2%
Population Membrane Permeable-Phenotype (%) [7]: 1%
Population Mitochondria Different-Phenotype (%) [7]: 6%
Population Mitotic Cells (%) [7]: 50%
Population Normal (%) [7]: 97%
Population Pyknosed Nuclei (%) [7]: 22%
Population Tubulin-Different-Phenotype (%) [7]: 59%
Total Cell Count [7]: 130
Population Apoptotic (%) [8]: 32%
Population Fragmented Nuclei (%) [8]: 22%
Population Healthy Nuclei (%) [8]: 38%
Population Hoechst High Intensity Objects (%) [8]: 9%
Population Membrane Permeable-Phenotype (%) [8]: 6%
Population Mitochondria Different-Phenotype (%) [8]: 12%
Population Mitotic Cells (%) [8]: 67%
Population Normal (%) [8]: 90%
Population Pyknosed Nuclei (%) [8]: 39%
Population Tubulin-Different-Phenotype (%) [8]: 72%
Total Cell Count [8]: 145
Population Apoptotic (%) [9]: 52%
Population Fragmented Nuclei (%) [9]: 24%
Population Healthy Nuclei (%) [9]: 59%
Population Hoechst High Intensity Objects (%) [9]: 3%
Population Membrane Permeable-Phenotype (%) [9]: 0%
Population Mitochondria Different-Phenotype (%) [9]: 4%
Population Mitotic Cells (%) [9]: 47%
Population Normal (%) [9]: 96%
Population Pyknosed Nuclei (%) [9]: 15%
Population Tubulin-Different-Phenotype (%) [9]: 27%
Total Cell Count [9]: 150
Population Apoptotic (%) [10]: 37%
Population Fragmented Nuclei (%) [10]: 33%
Population Healthy Nuclei (%) [10]: 50%
Population Hoechst High Intensity Objects (%) [10]: 5%
Population Membrane Permeable-Phenotype (%) [10]: 12%
Population Mitochondria Different-Phenotype (%) [10]: 8%
Population Mitotic Cells (%) [10]: 62%
Population Normal (%) [10]: 94%
Population Pyknosed Nuclei (%) [10]: 16%
Population Tubulin-Different-Phenotype (%) [10]: 60%
Total Cell Count [10]: 156
Population Apoptotic (%) [11]: 60%
Population Fragmented Nuclei (%) [11]: 17%
Population Healthy Nuclei (%) [11]: 62%
Population Hoechst High Intensity Objects (%) [11]: 1%
Population Membrane Permeable-Phenotype (%) [11]: 1%
Population Mitochondria Different-Phenotype (%) [11]: 12%
Population Mitotic Cells (%) [11]: 40%
Population Normal (%) [11]: 98%
Population Pyknosed Nuclei (%) [11]: 19%
Population Tubulin-Different-Phenotype (%) [11]: 61%
Total Cell Count [11]: 129
Population Fragmented Nuclei (%) [12]: 30%
Population Healthy Nuclei (%) [12]: 48%
Population Hoechst High Intensity Objects (%) [12]: 7%
Population Membrane Permeable-Phenotype (%) [12]: 18%
Population Mitochondria Different-Phenotype (%) [12]: 7%
Population Mitotic Cells (%) [12]: 39%
Population Normal (%) [12]: 92%
Population Pyknosed Nuclei (%) [12]: 20%
Population Tubulin-Different-Phenotype (%) [12]: 69%
Total Cell Count [12]: 145
